In ChEMBL document CHEMBL2331489, “Novel cinnoline-based inhibitors of LRRK2 kinase activity” (Bioorg Med Chem Lett, 2013):
The source made the active and inactive calls. The calls are words filed in the database; no cut-off is given here.

Test system: Brain
Experiment: Drug uptake in Mdr1(a/b) knock out and P-gp competent FVB mouse brain at 1 mg/kg, iv at 5 mins
Type: ADME, organism-based
Set-up: dose 1 mg/kg, route intravenous
Conditions: in vivo
In short: (§1)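 FVB mice, both Mdr1a/b (-/-) and P-gp-competent wild-type, were given a single 1 mg/kg IV dose. Brain and plasma concentrations were measured 5 min after dosing. Brain uptake was expressed as the brain-to-plasma concentration ratio (Kp). In vivo P-gp efflux was assessed by comparing the knockout and wild-type strains.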

SMILES	Drug uptake
C[C@@H](Nc1c(C(N)=O)nnc2cc(-c3ccncc3)ccc12)C1CC1	Active

Target: Platelet-derived growth factor receptor alpha (Homo sapiens, UniProt P16234)
Experiment: Inhibition of PDGFRalpha (unknown origin) by TR-FRET assay in presence of ATP
Conditions: not given

IC50 [nM]	SMILES
262	CC(C)Nc1c(C(N)=O)nnc2cc(-c3ccc(S(C)(=O)=O)cc3)ccc12

Target: Macrophage colony-stimulating factor 1 receptor (Homo sapiens, UniProt P07333)
Experiment: Inhibition of CSF1R (unknown origin) by TR-FRET assay in presence of ATP
Conditions: not given

Macrophage colony-stimulating factor 1 receptor, sequence (P07333 whole entry): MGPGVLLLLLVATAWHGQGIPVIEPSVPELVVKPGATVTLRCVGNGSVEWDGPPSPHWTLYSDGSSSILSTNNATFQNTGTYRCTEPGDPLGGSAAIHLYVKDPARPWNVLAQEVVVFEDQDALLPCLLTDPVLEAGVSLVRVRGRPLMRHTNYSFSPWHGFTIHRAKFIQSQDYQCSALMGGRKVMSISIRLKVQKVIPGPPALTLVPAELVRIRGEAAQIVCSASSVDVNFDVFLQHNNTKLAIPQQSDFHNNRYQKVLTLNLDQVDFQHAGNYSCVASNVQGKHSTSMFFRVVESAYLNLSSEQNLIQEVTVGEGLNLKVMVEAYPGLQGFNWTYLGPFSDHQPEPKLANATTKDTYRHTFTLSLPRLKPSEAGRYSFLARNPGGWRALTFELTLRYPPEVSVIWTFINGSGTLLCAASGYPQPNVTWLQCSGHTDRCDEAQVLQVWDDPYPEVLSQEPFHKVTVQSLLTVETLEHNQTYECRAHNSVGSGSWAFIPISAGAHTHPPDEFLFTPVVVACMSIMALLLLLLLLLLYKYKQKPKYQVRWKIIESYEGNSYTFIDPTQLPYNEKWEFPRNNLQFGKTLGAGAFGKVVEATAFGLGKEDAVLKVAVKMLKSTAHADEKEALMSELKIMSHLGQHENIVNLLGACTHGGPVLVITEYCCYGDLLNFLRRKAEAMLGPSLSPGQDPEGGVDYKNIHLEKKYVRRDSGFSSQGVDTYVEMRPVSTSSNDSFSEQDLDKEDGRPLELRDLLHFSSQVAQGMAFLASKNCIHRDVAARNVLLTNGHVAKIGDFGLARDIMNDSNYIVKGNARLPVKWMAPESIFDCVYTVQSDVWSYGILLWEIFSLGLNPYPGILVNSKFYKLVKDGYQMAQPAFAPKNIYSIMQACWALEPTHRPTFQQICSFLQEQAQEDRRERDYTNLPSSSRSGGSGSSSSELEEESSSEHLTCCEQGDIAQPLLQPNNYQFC

IC50 [nM]	SMILES
12	CC(C)Nc1c(C(N)=O)nnc2cc(-c3ccc(S(C)(=O)=O)cc3)ccc12

Target: ATP-dependent translocase ABCB1 (Homo sapiens, UniProt P08183)
Experiment: Inhibition of MDR1 (unknown origin) transfected in MDCK cells
Type: cell-based
Conditions: not given

ATP-dependent translocase ABCB1, sequence (P08183 whole entry): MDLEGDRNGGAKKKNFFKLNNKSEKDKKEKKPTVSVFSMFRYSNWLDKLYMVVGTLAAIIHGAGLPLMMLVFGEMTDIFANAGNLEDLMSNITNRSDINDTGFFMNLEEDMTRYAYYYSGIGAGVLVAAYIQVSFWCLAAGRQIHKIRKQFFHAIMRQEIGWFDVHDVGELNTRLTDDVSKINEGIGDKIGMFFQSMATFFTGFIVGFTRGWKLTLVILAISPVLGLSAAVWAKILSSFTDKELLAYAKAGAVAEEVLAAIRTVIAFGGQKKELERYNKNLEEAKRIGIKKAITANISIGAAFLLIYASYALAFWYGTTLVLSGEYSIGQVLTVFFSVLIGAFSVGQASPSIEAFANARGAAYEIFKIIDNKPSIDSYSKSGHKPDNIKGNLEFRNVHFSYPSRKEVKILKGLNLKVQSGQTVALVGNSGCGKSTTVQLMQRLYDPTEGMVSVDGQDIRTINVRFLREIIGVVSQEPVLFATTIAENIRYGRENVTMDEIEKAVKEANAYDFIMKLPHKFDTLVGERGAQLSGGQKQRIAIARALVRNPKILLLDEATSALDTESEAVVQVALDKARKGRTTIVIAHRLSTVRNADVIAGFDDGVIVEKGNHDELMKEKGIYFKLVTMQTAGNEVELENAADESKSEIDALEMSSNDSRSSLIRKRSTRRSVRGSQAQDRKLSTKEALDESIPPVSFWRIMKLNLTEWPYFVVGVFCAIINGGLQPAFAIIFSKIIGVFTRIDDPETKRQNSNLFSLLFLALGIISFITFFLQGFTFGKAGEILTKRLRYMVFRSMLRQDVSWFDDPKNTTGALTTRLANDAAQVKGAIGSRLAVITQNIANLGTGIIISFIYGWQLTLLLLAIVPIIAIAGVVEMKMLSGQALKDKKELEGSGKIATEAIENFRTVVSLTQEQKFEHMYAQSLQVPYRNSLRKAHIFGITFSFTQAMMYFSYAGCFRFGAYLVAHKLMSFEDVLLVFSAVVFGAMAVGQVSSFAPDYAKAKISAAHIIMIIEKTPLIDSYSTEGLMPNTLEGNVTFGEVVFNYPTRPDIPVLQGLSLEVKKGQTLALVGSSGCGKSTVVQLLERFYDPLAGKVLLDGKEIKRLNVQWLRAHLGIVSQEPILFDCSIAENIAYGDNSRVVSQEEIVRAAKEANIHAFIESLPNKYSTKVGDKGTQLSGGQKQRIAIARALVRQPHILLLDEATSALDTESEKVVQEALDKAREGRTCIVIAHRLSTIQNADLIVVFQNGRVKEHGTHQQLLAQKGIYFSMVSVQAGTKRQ

SMILES	inhibition (INH)
C[C@@H](Nc1c(C(N)=O)nnc2cc(-c3ccncc3)ccc12)C1CC1	Active

Test system: Mus musculus
Experiment: Inhibition of P-gp in Mdr1(a/b) knock out and P-gp competent FVB mouse at 1 mg/kg, iv
Type: functional, organism-based
Set-up: dose 1 mg/kg
Conditions: not given
In short: as §1

SMILES	inhibition
C[C@@H](Nc1c(C(N)=O)nnc2cc(-c3ccncc3)ccc12)C1CC1	Active

Test system: not listed separately
Experiment: Ratio of drug level in brain to plasma in Mdr1(a/b) knock out and P-gp competent FVB mouse at 1 mg/kg, iv at 5 mins
Type: ADME, organism-based
Set-up: dose 1 mg/kg, route intravenous
Conditions: read-out: BPR
In short: as §1

SMILES	Kp at 5 min
C[C@@H](Nc1c(C(N)=O)nnc2cc(-c3ccncc3)ccc12)C1CC1	1.5

Target: T1, Leucine-rich repeat serine/threonine-protein kinase 2 (Homo sapiens, UniProt Q5S007, G2019S)
Experiment: Inhibition of LRRK2 G2019S mutant (unknown origin) transfected in HEK293 cells assessed as inhibition of S935 phosphorylation
Type: cell-based
Conditions: not given

T1 sequence (Q5S007 whole entry G2019S): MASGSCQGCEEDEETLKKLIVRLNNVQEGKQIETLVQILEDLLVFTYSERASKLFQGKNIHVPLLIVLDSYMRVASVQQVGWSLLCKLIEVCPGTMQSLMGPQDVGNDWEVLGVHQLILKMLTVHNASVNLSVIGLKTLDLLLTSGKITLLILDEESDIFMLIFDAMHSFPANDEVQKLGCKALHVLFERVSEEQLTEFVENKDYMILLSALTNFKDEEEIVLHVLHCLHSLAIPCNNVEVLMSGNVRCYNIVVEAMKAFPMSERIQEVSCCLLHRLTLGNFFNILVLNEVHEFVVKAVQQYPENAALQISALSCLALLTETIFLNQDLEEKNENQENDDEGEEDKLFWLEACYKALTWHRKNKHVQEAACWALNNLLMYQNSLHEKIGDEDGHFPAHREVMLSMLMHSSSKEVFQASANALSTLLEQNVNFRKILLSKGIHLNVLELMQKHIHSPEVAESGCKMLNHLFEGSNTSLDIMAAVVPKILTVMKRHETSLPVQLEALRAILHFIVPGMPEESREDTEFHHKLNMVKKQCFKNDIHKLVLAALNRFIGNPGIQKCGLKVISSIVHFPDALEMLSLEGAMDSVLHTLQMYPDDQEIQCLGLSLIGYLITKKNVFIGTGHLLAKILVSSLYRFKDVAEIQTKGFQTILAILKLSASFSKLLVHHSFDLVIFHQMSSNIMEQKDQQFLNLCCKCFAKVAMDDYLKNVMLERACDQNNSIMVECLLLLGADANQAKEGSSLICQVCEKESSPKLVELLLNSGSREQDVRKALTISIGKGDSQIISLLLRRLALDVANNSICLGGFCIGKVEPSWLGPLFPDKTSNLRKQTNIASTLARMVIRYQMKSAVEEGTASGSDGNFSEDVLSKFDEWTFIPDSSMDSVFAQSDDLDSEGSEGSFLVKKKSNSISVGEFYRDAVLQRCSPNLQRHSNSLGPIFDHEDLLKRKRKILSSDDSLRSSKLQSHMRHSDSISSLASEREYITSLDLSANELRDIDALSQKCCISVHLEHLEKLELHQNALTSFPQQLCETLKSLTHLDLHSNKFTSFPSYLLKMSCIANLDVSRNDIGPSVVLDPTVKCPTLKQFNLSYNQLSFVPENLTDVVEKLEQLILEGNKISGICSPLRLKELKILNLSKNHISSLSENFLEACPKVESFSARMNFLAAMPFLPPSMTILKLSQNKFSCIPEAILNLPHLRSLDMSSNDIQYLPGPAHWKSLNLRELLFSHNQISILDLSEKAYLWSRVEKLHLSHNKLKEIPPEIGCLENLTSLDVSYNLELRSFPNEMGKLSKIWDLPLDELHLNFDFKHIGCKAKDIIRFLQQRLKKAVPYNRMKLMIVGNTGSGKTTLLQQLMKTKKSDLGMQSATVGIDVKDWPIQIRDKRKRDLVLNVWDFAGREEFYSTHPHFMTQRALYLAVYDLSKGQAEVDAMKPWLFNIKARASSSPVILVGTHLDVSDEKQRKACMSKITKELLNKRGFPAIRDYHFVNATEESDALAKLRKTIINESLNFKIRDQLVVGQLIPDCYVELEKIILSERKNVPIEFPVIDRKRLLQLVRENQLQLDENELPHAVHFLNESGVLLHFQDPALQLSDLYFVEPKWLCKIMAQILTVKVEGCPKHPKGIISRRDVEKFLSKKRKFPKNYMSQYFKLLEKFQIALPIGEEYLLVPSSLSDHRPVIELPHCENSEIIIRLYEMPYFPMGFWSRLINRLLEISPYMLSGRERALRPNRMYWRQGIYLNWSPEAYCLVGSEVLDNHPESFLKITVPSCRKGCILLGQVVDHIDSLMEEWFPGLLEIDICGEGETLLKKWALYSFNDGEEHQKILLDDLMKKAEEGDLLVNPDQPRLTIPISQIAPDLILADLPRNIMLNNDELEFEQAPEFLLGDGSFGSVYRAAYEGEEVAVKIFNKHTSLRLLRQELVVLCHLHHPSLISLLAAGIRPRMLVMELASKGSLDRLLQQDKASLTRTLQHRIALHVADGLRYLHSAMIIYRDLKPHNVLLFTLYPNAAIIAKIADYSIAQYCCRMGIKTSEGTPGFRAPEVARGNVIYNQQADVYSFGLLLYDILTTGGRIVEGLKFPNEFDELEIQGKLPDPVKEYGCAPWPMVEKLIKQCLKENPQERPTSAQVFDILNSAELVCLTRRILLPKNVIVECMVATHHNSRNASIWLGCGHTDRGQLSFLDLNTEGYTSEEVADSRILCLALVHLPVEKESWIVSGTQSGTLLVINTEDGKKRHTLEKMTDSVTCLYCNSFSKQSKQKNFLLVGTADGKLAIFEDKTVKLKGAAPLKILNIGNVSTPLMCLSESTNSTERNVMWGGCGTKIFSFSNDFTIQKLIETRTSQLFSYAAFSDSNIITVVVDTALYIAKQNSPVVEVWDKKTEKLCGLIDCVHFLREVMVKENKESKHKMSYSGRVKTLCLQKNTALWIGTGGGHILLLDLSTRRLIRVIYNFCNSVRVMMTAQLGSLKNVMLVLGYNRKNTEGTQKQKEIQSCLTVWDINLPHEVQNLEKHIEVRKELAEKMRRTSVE

SMILES	EC50 [nM]
C[C@@H](Nc1c(C(N)=O)nnc2cc(-c3ccncc3)ccc12)C1CC1	62
CC(C)Nc1c(C(N)=O)nnc2cc(-c3cnsc3)ccc12	290

More lines, now with the values ahead:

EC50 [nM]	SMILES
218	CC(C)Nc1c(C(N)=O)nnc2cc(-c3ccc(S(C)(=O)=O)cc3)ccc12
73	CC[C@@H](C)Nc1c(C(N)=O)nnc2cc(-c3ccc(S(C)(=O)=O)cc3)ccc12

Target: T1, Leucine-rich repeat serine/threonine-protein kinase 2
Experiment: Inhibition of GST-tagged LRRK2 G2019S mutant (970 to 2527 amino acid residues) (unknown origin) assessed as inhibition of biotinylated-LRRKtide phosphorylation by HTRF assay in presence of ATP
Conditions: not given

SMILES	IC50 [nM]
C[C@@H](Nc1c(C(N)=O)nnc2cc(-c3ccncc3)ccc12)C1CC1	6
CC(C)Nc1c(C(N)=O)nnc2ccc(-c3cnn(C)c3)cc12	425
CC(C)Nc1c(C(N)=O)nnc2cc(-c3cn[nH]c3)ccc12	18
Cc1c(-c2ccncc2)ccc2c(NC(C)C)c(C(N)=O)nnc12	2510
CC(C)Nc1c(C(N)=O)nnc2cc(-c3cnn(C)c3)ccc12	12
CC(C)Nc1c(C(N)=O)nnc2cc(N3CCN(C)CC3)ccc12	59
NC(=O)c1nnc2cc(-c3ccncc3)ccc2c1NCCCO	162
CC(C)Nc1c(C(N)=O)nnc2cc(-c3cnsc3)ccc12	20

Next, values leading:

IC50 [nM]	SMILES
27	CC(C)Nc1c(C(N)=O)nnc2cc(-c3ccc(S(C)(=O)=O)cc3)ccc12
55	CCNc1c(C(N)=O)nnc2cc(-c3ccc(S(C)(=O)=O)cc3)ccc12
264	NC(=O)c1nnc2cc(-c3ccncc3)ccc2c1NCCO
27	CS(=O)(=O)c1ccc(-c2ccc3c(NCC4CC4)c(C(N)=O)nnc3c2)cc1
298	CS(=O)(=O)c1ccc(-c2ccc3c(N)c(C(N)=O)nnc3c2)cc1
247	CNC(=O)c1nnc2cc(-c3ccc(S(C)(=O)=O)cc3)ccc2c1N[C@H](C)C1CC1
56	CNc1c(C(N)=O)nnc2cc(-c3ccc(S(C)(=O)=O)cc3)ccc12
53	CS(=O)(=O)c1ccc(-c2ccc3c(NC4CCOC4)c(C(N)=O)nnc3c2)cc1 (racemic)
4	CC[C@@H](C)Nc1c(C(N)=O)nnc2cc(-c3ccc(S(C)(=O)=O)cc3)ccc12
52	CS(=O)(=O)c1ccc(-c2ccc3c(NC4CC4)c(C(N)=O)nnc3c2)cc1
418	CNC(=O)c1nnc2cc(-c3ccc(S(C)(=O)=O)cc3)ccc2c1NC(C)C
32	CS(=O)(=O)c1ccc(-c2ccc3c(NC4CCOCC4)c(C(N)=O)nnc3c2)cc1

Target: Leucine-rich repeat serine/threonine-protein kinase 2 (Homo sapiens, UniProt Q5S007)
Experiment: Inhibition of wild type GST-tagged LRRK2 (970 to 2527 amino acid residues) (unknown origin) assessed as inhibition of biotinylated-LRRKtide phosphorylation by HTRF assay in presence of ATP
Conditions: not given

Leucine-rich repeat serine/threonine-protein kinase 2 (Homo sapiens, UniProt Q5S007), sequence (Q5S007 whole entry, the tested form may be a part): as the sequence (Q5S007 whole entry G2019S) above, with S2019G counted along it

SMILES	IC50 [nM]
C[C@@H](Nc1c(C(N)=O)nnc2cc(-c3ccncc3)ccc12)C1CC1	2
CC(C)Nc1c(C(N)=O)nnc2cc(-c3cn[nH]c3)ccc12	12
Cc1c(-c2ccncc2)ccc2c(NC(C)C)c(C(N)=O)nnc12	3200
CC(C)Nc1c(C(N)=O)nnc2cc(-c3cnsc3)ccc12	14

Now from value to molecule:

IC50 [nM]	SMILES
781	CS(=O)(=O)c1ccc(-c2ccc3c(Nc4ccccc4)c(C(N)=O)cnc3c2)cc1
1	CC[C@@H](C)Nc1c(C(N)=O)nnc2cc(-c3ccc(S(C)(=O)=O)cc3)ccc12
49	CS(=O)(=O)c1ccc(-c2ccc3c(NC4CC4)c(C(N)=O)nnc3c2)cc1
